Each structure is given as a SMILES string.

The target of experiment [1] is T1, Bromodomain-containing protein 4 (Homo sapiens, UniProt O60885). The experiment can be described thus: Binding affinity to N-terminal His6-tagged BRD4 bromodomain 1 (44 to 168 residues) (unknown origin) assessed as change in melting temperature at 20 uM measured after 1 hr by Sypro orange dye based differential scanning fluorimetry. In outline:
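Ligand binding was read by differential scanning fluorimetry: a fluorescent dye reports protein core exposure during heat denaturation, and the value is the shift in protein denaturation temperature (ΔTm) with compound present.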
(In general: Differential scanning fluorimetry follows unfolding on heating by fluorescence.)

The target in experiment [2] is T1, Bromodomain-containing protein 4. Kind of experiment: Inhibition of BRD4 (unknown origin) measured after 2 hrs by TR-FRET assay. For orientation: Time-resolved FRET reads energy transfer from a long-lived donor to a nearby acceptor.

The ΔTm is the change in melting temperature against a reference sample. For the molecule `Cc1noc(C)c1COc1ccccc1C(=O)NC(c1ccccc1)c1ccccc1`, in experiment [1], the ΔTm stood at 0.93 °C. The same measure, in the same setting: then `Cc1noc(C)c1NC(=O)N1CCCCC1c1ncc[nH]1` (stereo not drawn), with 1.76 °C; and `Cc1c(C2OCCC2NCc2cc(-c3cnn(C)c3)no2)cnn1C` (stereo not drawn), with 2.02 °C; and `Cc1nnc2c(NCc3cnn(-c4ccc(Cl)cc4)c3)nccn12`, with 1.86 °C.

Consider `Cc1nnc2ccc(N3CCN(C(=O)c4csc(-c5ccccc5F)n4)CC3)nn12`, for which the shift in melting temperature (ΔTm) in experiment [1] is 1.72 °C. One may read the IC50 as the point on the concentration scale where inhibition reaches its midpoint. High values mean lower potency, low ones higher potency. On to `Cc1noc(C)c1CC(=O)Nc1nc(-c2c(C)[nH]c3ccccc23)cs1`, for which, in experiment [1], the ΔTm is 1.86 °C. The same molecule had an IC50 in experiment [2] of 19.5 µM. On to `Cc1noc(C)c1CSCC(=O)c1c(C)[nH]c2ccccc12`, for which the thermal shift (ΔTm) in experiment [1] came to 1.36 °C. For the molecule `Cc1cc(-c2cc(C(=O)NC3CCC(CO)CC3)c3c(C)noc3n2)c(C)o1` (stereo not drawn), in experiment [1], the thermal shift (ΔTm) stood at 2.82 °C. The molecule further came in with an IC50 in experiment [2] of 24.9 µM. Take `Cc1cc(C(=O)N(C)C(c2ccccc2)c2ccccn2)c2c(C)nn(C(C)(C)C)c2n1` (stereo not drawn): the shift in melting temperature (ΔTm) in experiment [1] worked out at 1.49 °C.

As for `COCCCOc1cc(C)ccc1CNc1ccc2nnc(C)n2n1`, the ΔTm in experiment [1] is 1.56 °C.

With `CCC(C)C1NC(=O)N(CC(C)c2c(C)noc2C)C1=O` (stereo not drawn), the shift in melting temperature (ΔTm) in experiment [1] was 2.12 °C.

Take `Cc1nnc2ccc(NCc3ccc(OC4CCCC4)nc3)nn12`: the shift in melting temperature (ΔTm) in experiment [1] is 1.89 °C. With `c1cnn(-c2ccc(CNc3ccc4nnc(C5CC5)n4n3)cc2)c1`, the thermal shift (ΔTm) in experiment [1] turned out to be 0.76 °C. This molecule also yielded a 50% inhibitory concentration (IC50) in experiment [2] of 63.3 µM.

On to `Cc1nnc2ccc(NC3CCCc4cc(OC(F)F)ccc43)nn12` (stereo not drawn), for which the ΔTm in experiment [1] came to 1.7 °C. On to `COc1ccc(-n2ccc(C(=O)Nc3cc(Cl)c(=O)n(C)c3)n2)cc1`, for which the thermal shift (ΔTm) in experiment [1] was found to be 1.08 °C. In the case of `Cc1n[nH]c(C)c1CNCc1c(C)nn(Cc2ccccc2)c1C`, the shift in melting temperature (ΔTm) in experiment [1] came out at 1.6 °C. In experiment [2], this molecule showed a 50% inhibitory concentration (IC50) of 33.2 µM. For `COCCc1ccccc1NC(=O)NC(c1ccccc1)c1n[nH]c(C)n1` (stereo not drawn), in experiment [1], the ΔTm is 1.26 °C.

Regarding `Cc1nnc2ccc(NCc3ccnc(OC4CCCC4)c3)nn12`, in experiment [1], the ΔTm is 1.69 °C. As to `Cc1nn(CCO)c(C)c1CNC(c1ccccc1)c1nccn1C` (stereo not drawn), the ΔTm in experiment [1] worked out at 1.09 °C.

With `Cc1nn(C2CCS(=O)(=O)C2)c(C)c1CN(C)C(=O)CC(c1ccccc1)c1ccccc1` (stereo not drawn), the ΔTm in experiment [1] is 1.82 °C. In addition, the half-maximal inhibitory concentration (IC50) in experiment [2] was 160 µM. Turning to `Cc1nnc2ccc(N(C)Cc3ccc([S+](C)[O-])cc3)nn12` (stereo not drawn), in experiment [1], the thermal shift (ΔTm) is 1.8 °C. As for `CCn1c(SC(C(=O)NCc2cccnc2)C(C)C)nnc1-c1cccs1` (stereo not drawn), in experiment [1], the ΔTm came to 1.6 °C. The same molecule returned an IC50 in experiment [2] of 8.81 µM. For the molecule `CC(C(=O)Nc1ccc2nnc(C3CCC3)n2c1)n1cncn1` (stereo not drawn), the ΔTm in experiment [1] is 1.49 °C. Take `Cc1nnc2ccc(NCc3cn(-c4ccccc4)nc3C(C)C)nn12`: the ΔTm in experiment [1] is 2.66 °C. For the same molecule, the IC50 in experiment [2] amounted to 11.7 µM. `CC(Sc1nc(-c2cccs2)n[nH]1)C(=O)N1CCCc2ccccc21` (stereo not drawn): the ΔTm in experiment [1] was found to be 1.78 °C. For the molecule `Cc1noc(C)c1CNC(=O)Nc1cccc(-c2ccc(Cl)c(Cl)c2)c1`, the ΔTm in experiment [1] was 1.56 °C. On to `Cc1nn(C)c(C)c1C1C(CNc2nccn3cnnc23)CC(=O)N1C` (stereo not drawn), for which the ΔTm in experiment [1] is 1.9 °C. The same molecule gave a half-inhibitory concentration (IC50) in experiment [2] of 23.9 µM.

As to `COCCN(C)c1ccccc1CNc1ccc2nnc(C)n2n1`, the thermal shift (ΔTm) in experiment [1] came to 1.1 °C. This molecule also showed an IC50 in experiment [2] of 107 µM.

With `O=C(CCc1ncc(-c2ccc(Cl)cc2Cl)o1)NCCc1nnc2ccccn12`, in experiment [1], the ΔTm stood at 1.21 °C.
